Only a selection was taken, and hits are over-represented in it overall.
NALP3 yeast inh = NALP3 inflammasome inhibitors in reconstituted yeast, primary screen, luminescence, uHTS; Yeast reconstituted NLRP3/ASC/caspase-1, beta-gal luminescence, 24 h; 0.39% of 330,000 active; AID 2825, 2010; inhibition, % at 10 µM;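 active means inhibition of 50% or more; inactive means inhibition below 50%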;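 further: plate controls were induced DMSO wells for no effect and uninduced yeast grown without galactose for full effect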
Calb FLC = C. albicans growth inhibition with fluconazole, primary screen, CaCi-2 strain, Alamar Blue fluorescence; C. albicans CaCi-2 + fluconazole, 48 h; growth inhibition, % (concentration not given with the values); 0.57% of 300,000 active; AID 1979, 2009;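 active means growth inhibition above about 58% in most replicates, limit read from the data, passing the limit was not always enough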;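 further: all wells also contain fluconazole at 8 µg/ml as a sub-toxic cotreatment; 0% = median of DMSO wells and 100% = median of geldanamycin control wells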
Lmaj promast = Leishmania major promastigote growth inhibition, primary screen; Leishmania major promastigotes, resazurin fluorescence viability; inhibition, % at 10 µM; 9% of 200,000 active; AID 1063, 2008; in the data active means inhibition above about 50%;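 further: promastigotes grown with compound for 44 hours at 28 °C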
T cruzi inh = inhibitors of intracellular T. cruzi growth, primary screen, luminescence, NIH3T3 host cells; AID 1885, 2009; T. cruzi beta-gal in NIH3T3, 90 h; 1.4% of 300,000 active; inhibition, % (no concentration beside the values);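 active means mean inhibition across valid replicates above about 55%, limit read from the data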;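 further: signal also drops with host cell toxicity which is not excluded here; 0% = plate median of DMSO wells and 100% = zero luminescence signal; higher percent means less beta-gal luminescence so fewer parasites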
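Read-out: Parasite load inhibition, % | Test system: Mouse NIH/3T3 fibroblasts infected with β-gal-expressing T. cruzi Tulahuen C4 | Amount: 5,000 cells/well | Medium: DMEM, 2% fetal bovine serum | Signal: GalScreen β-gal luminescence, detergent lysis, 60 min | Timing: 3 h attach, ≥90 h co-culture | Also added: Tulahuen C4 trypomastigotes, 5000/well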
NALP1 inh = NALP1 inflammasome inhibitors in reconstituted yeast, colorimetric, S. cerevisiae, triplicate retest. S. cerevisiae NALP1/ASC/caspase-1 growth, X-gal OD620, 72 h. inhibition, % at 10 µM. 0.61% of 280,000 active. AID 2071, 2009; in the data active means inhibition mostly above about 24%, no sharp cut-off; inactive means mostly below about 32%
PolyA inh = polyadenylation inhibitors in yeast reporter cells, primary screen, luminescence, S. cerevisiae; activity score, % at 12 µM; 0.02% of 300,000 active; S. cerevisiae SKY197-pL101 polyadenylation reporter, beta-gal luminescence; efflux-impaired pdr1/pdr3 knockout yeast; score 100 = 6 SD above DMSO;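 active means lowest replicate activity score at least 50, where 100 means six control SD above control mean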;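 further: yeast exposed to compound for 9 h at 30 °C; higher score means more reporter readthrough which indicates perturbed polyadenylation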
The depositor's hits bear a star; / = no result shown.

SMILES	NALP3 yeast inh	Calb FLC	Lmaj promast	T cruzi inh	NALP1 inh	PolyA inh
COc1ccc(N(C(=O)CCl)C(C(=O)NCCc2ccccc2)c2cccs2)cc1 (stereo not given)	/	4	100*	12	4	-2
CC1CN(C(=O)Nc2cccc(Cl)c2)C2(CCCCCC2)O1 (stereo not given)	7	-10	14	-7	4	-4
CCC(=O)c1ccc(/C=C/c2nc3ccccc3n2C)o1	27	2	11	7	5	-1
Cc1ccc(S(=O)(=O)c2cc3c(=O)n4ccccc4nc3n(CCc3ccccc3)c2=N)cc1	-6	13	/	21	32*	-5
C/C(=N\N1CCN(C)CC1)c1ccc(OC(F)F)cc1	4	-12	-8	3	-13	-16
O=C(Nc1nc(-c2nc3ccccc3s2)cs1)c1ccc(S(=O)(=O)N2CCOCC2)cc1	1	16	52*	-20	-4	-2
c1ccc(Oc2cccc(CN3CCCCC3)c2)cc1	21	1	100*	38	3	-11
CCn1cc(C(=O)NCCC(C)C)c(=O)c2cc(F)c(N3CCN(C(=O)c4ccco4)CC3)cc21	11	-6	/	35	-3	-13
CC(C)n1cnnc1SCC(=O)Nc1cccnc1Cl	8	/	/	/	/	/
CN(C)CCCN(CCCN(C)C)C(=S)Nc1ccc(S(=O)(=O)N2CCOCC2)cc1	-16	0	/	1	12	-2
O=C(CN(c1cccc([N+](=O)[O-])c1)S(=O)(=O)c1ccccc1)NCc1ccccc1	1	-5	96*	11	-8	15
O=C(C1CCN(Cc2ccc(F)cc2)CC1)N(CCc1ccccc1)Cc1ccccc1	-1	-9	49	9	34	0
CCC(C)(C)n1nnnc1C(c1cc2ccc(OC)cc2[nH]c1=O)N1CCN(C2CCCCC2)CC1 (stereo not given)	-11	/	-16	/	-26	/
COc1ccc(C(=O)/C=C/c2ccccc2)c(O)c1	20	0	75*	-17	3	12
Cc1ccccc1N1C(=O)CN(Cc2sccc2C)C1=S	15	5	93*	-4	30	-17
CN(C)CCOC(=O)c1sc2ccccc2c1Cl	12	110*	-7	4	-1	-24
CCOc1cccc(-c2nn(-c3ccccc3)cc2/C=C(/C#N)C(=O)NCCCn2ccnc2)c1	4	2	100*	28	11	3
CCC(C)(C)n1nnnc1C(c1cccc(C#N)c1)N1CCN(c2cc(C)ccc2C)CC1 (stereo not given)	12	22	/	61*	16	-2
COc1cc(C(=O)Nc2nc3ccc(S(=O)(=O)N4CCOCC4)cc3s2)cc(OC)c1OC	7	37	61*	-7	4	14
CCC(=O)N/N=C(\C)CC(=O)Nc1ccc(Cl)cc1	4	-21	-3	-4	31	-5
CC(=O)N1CCN(c2nnc(-c3ccc(C)cc3)c3ccccc23)CC1	11	9	/	-7	11	-4
c1ccc(Cn2nnnc2C(c2cccnc2)N2CCN(c3ccccc3)CC2)cc1 (stereo not given)	-4	-16	99*	81*	22	-47
CC1CCN(Cc2ccc(-c3nnn(CC(=O)Nc4ccccc4Cl)n3)cc2)CC1	11	1	64*	24	1	9
CCOC(=O)C1=C(Cc2ccc(Cl)cc2)C(=O)c2ccccc2C1=O	1	40	91*	/	29	-56
O=[S@]1Oc2ccccc2-c2ccccc21	17	-4	/	-19	/	2
SMILES	NALP3 yeast inh	Calb FLC	Lmaj promast	T cruzi inh	NALP1 inh	PolyA inh
CCC(=O)NC(c1ccccc1Cl)c1c(O)ccc2ccccc12 (stereo not given)	14	13	22	13	22	10
COc1cc2ccccc2cc1C(=O)Nc1ccc(Cc2ccncc2)cc1	0	26	99*	62*	32	-21
Cc1ccc(NC(=O)C2CC2C)cc1S(=O)(=O)N1CCOCC1 (stereo not given)	9	4	/	60*	/	3
CCOC(=O)c1ccc(NC(=O)CSc2nnc(NC(=O)c3ccc(S(=O)(=O)N4CCOCC4)cc3)s2)cc1	18	-4	91*	0	22	1
CCC(CO)NCc1ccc(OC2CCCC2)cc1 (stereo not given)	21	29	86*	17	9	14
COc1ccc(Cl)cc1NC(=O)c1cc(-c2ccccc2O)n[nH]1	11	6	-10	-2	22	-7
COc1ccc(C(=O)Nc2nnc(S(=O)(=O)N3CCOCC3)s2)cc1	1	24	/	-6	-24	5
CCN(CC)CCC(=O)Nc1ccc2c(c1)N(C(=O)CN(CC)CC)c1ccccc1CC2	11	3	6	22	17	-6
CC(C)c1nc(N2CCN(C(=O)c3ccco3)CC2)c(C#N)c2c1COC(C)(C)C2	12	13	/	18	0	7
O=C(Nc1nc2ccc(Cl)cc2s1)C1CCCO1 (stereo not given)	35	7	11	32	17	5
CCOC(=O)C1=CN(Cc2ccc(OC)cc2)C=C(C(=O)OCC)C1c1cccs1	20	-9	100*	38	8	4
O=C(Nc1cc(C(F)(F)F)ccc1-n1cncn1)c1ccc(Cl)cc1	19	13	-2	21	10	-27
O=C(CSCc1ccccc1Cl)Nc1c[nH]c(=O)[nH]c1=O	-14	-10	59*	-8	13	21
CN(C)C(CNC(=O)c1c(F)cccc1Cl)c1ccco1 (stereo not given)	-3	2	/	-6	-1	-5
O=S(=O)(NCc1ccccc1)c1ccc(S(=O)(=O)N(Cc2cccs2)CC2CCCO2)cc1 (stereo not given)	11	15	-3	2	15	3
CCn1c(=O)n(CC(=O)NCC2CCCO2)c(=O)c2c3c(sc21)COC(C)(C)C3 (stereo not given)	2	-1	/	-1	-1	7
O=C(NC(=S)N1CCN(c2ccc(F)cc2)CC1)C12CC3CC(CC(C3)C1)C2	20	1	80*	31	29	8
COc1cccc(-c2nnc(-c3ccc(C(F)(F)F)cc3)o2)c1OC	-6	18	-3	12	2	-7
Cc1cc(C)cc(CC(Cc2nc3ccccc3[nH]2)c2nc3ccccc3[nH]2)c1 (stereo not given)	15	3	91*	45	/	-7
COc1ccc(NC(=O)c2oc3ccccc3c2NC(=O)c2ccc3c(c2)OCO3)cc1	8	-7	100*	15	21	-22

Assay outcomes deposited in PubChem BioAssay by several laboratories.
